Drawing on ChEMBL document CHEMBL4831539, “Withanolide-Type Steroids from Physalis nicandroides Inhibit HIV Transcription” (J Nat Prod, 2021), this text covers selectivity ratio and IC50 for 6 molecules.

The nature of series [1]: Selectivity index, ratio of CC50 for human MT2 cells to IC50 for Anti-HIV activity against HIV. In kind it is toxicity. As to conditions: read-out: Selectivity Index. Put shortly:
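SI = CC50/IC50. […] CC50 came from mock-infected MT-2 cells under the same conditions, read by CellTiter Glo. Both are means of at least three independent experiments, fitted by nonlinear regression.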

Series [2] is described as follows: Antiviral activity against HIV1 pNL4.3-Luc infected in MT2 cells assessed as luciferase activity measured after 48 hrs by transfection assay. In kind it is functional, cell-based. As to conditions: Human immunodeficiency virus 1, MT2, 48 h. Put shortly:
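MT-2 cells were electroporated at 260 V, maximum resistance, with an HIV-1 whole-genome luciferase plasmid (pNL4.3-Luc). They were then treated with base-2 serial dilutions from 0.7 to 100 μM in complete RPMI at 37 °C for 48 h. PMA served as the transactivation reference. Cells were lysed and luciferase RLUs read. IC50 came from nonlinear dose–response regression.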

Series [3] deals with Human immunodeficiency virus. The series is described as follows: Antiviral activity against VSV envelope pseudotyped HIV infected in MT2 cells assessed as luminescence measured after 48 hrs by viral entry evaluation assay. In kind it is functional, organism-based. As to conditions: Human immunodeficiency virus 1, MT2, 48 h. In short, it runs like this:
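VSV-G pseudotyped HIV came from 293T cotransfection (calcium phosphate) of envelope-deleted pNL4.3-Luc-RE plus pcDNA3-VSV. MT-2 cells were infected at 100 000 RLUs or 20 ng p24 per well, with base-2 dilutions up to 100 μM, for 48 h at 37 °C, 5% CO2. NL4.3-Ren infections ran in parallel, with an enfuvirtide reference. Luciferase RLUs were read and IC50 obtained by nonlinear regression.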

A short description of series [4]: Selectivity index, ratio of CC50 for human MT2 cells to IC50 for antiviral activity against HIV1 pNL4.3-Luc infected in MT2 cells by transfection assay. It counts as toxicity, cell-based. As to conditions: read-out: Selectivity Index.
Series [5] in a line: Selectivity index, ratio of CC50 for human MT2 cells to IC50 for antiviral activity against VSV envelope pseudotyped HIV infected in MT2 cells by viral entry evaluation assay. It counts as toxicity, cell-based. As to conditions: read-out: Selectivity Index.

Regarding `C=C1C(=O)O[C@@H]([C@@H](C)[C@]2(O)C[C@H](OC(C)=O)[C@]3(O)[C@@H]4C[C@H]5O[C@]56CC=CC(=O)[C@]6(C)[C@H]4CC[C@@]32C)C[C@@]1(C)O`, in series [1], the selectivity ratio is above 8.
For the molecule `CC(=O)O[C@H]1C=C([C@H](C)[C@H]2CC(C)=C(C)C(=O)O2)[C@@]2(C)CC[C@H]3[C@@H](C[C@@H](O)[C@]45C=C[C@H](OO4)C(=O)[C@]35C)[C@@]12O`, the IC50 (commonly the concentration that inhibits the measured activity by half) in series [2] was found to be 1970 nM; in series [3], 3.2 µM. The selectivity ratio came to 1.02 in series [4] and 1.64 in series [5].
Consider enfuvirtide, for which the half-inhibitory concentration (IC50) in series [2] is 10 nM; in series [3], above 1 µM. In addition, in series [5], the selectivity ratio is 66.7.
With `C=C1C(=O)O[C@@H]([C@@H](C)[C@]2(O)C[C@H](OC(C)=O)[C@]3(O)[C@@H]4C[C@H]5O[C@]56CC=CC(=O)[C@]6(C)[C@H]4CC[C@@]32C)C[C@]1(C)O`, the selectivity ratio in series [1] is above 5.3.
For the molecule `C[C@H](Cn1cnc2c(N)ncnc21)OCP(=O)(O)O` [TENOFOVIR ANHYDROUS], the selectivity ratio in series [1] amounted to 333.
`CC(=O)O[C@H]1C=C([C@H](C)[C@H]2CC(C)=C(C)C(=O)O2)[C@@]2(C)CC[C@H]3[C@@H](C[C@H]4O[C@]45CC=CC(=O)[C@]35C)[C@@]12O`: the results for the selectivity ratio in series [1] and in series [5] were 10.6 and 2.66, respectively.
